Measured values taken from ChEMBL document CHEMBL1629690, “Development of hexadecyloxypropyl tenofovir (CMX157) for treatment of infection caused by wild-type and nucleoside/nucleotide-resistant HIV” (Antimicrob Agents Chemother, 2010).

Columns and labels:
PBMC [1] = test: Cellular uptake in PHA/IL-2-stimulated human PBMC at 10 uM assessed as TFV-monophosphate after 24 hrs by MS/MS analysis; format: ADME, cell-based
Summary of the method: (§1)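 PHA-stimulated (4 μg/ml PHA, 48 to 72 h; 20 U/ml rhIL-2) human PBMCs at 2 × 10^6 cells/ml in RPMI 1640 with 15% FBS, given tenofovir or prodrug (final 0.01 to 10 μM) for 24 h at 37°C. Cells washed three times in cold 0.9% NaCl, counted, and 1 × 10^7 cell aliquots pelleted. TFV, TFV-MP and TFV-PP were separated by ion-pairing reverse-phase LC and detected by positive-ion electrospray MS. Output is pmol per 10^6 cells.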

CEM-SS = test: Cytotoxicity against human CEM-SS cells after 24 hrs by XTT assay; format: cell-based
Summary of the method: (§2)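 Six-concentration growth-inhibition test: 10 to 0.032 μM for the prodrug and TDF, up to 100 μM for TFV, with Triton X-100 run in parallel. Cell lines were split 1:2 the day before and seeded at 5 × 10^3 to 2 × 10^4 cells/well, with adherent lines left overnight. Dendritic cells were derived with GM-CSF/IL-4 for 7 days, then LPS 10 ng/ml for 2 days. Viability was read by XTT.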

[2] = Cytotoxicity against human HuH7 cells after 24 hrs by XTT assay; format: cell-based; settings: huh-7, 24 h; summary of the method: as §2
PBMC [3] = test: Cellular uptake in PHA/IL-2-stimulated human PBMC at 1 uM assessed as TFV-monophosphate level after 24 hrs by MS/MS analysis; format: ADME, cell-based; summary of the method: as §1
PBMC [4] = test: Cellular uptake in human PBMC at 10 uM assessed as TFV-diphosphate after 24 hrs by MS/MS analysis; format: ADME, cell-based
Summary of the method: (§3)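 Human PBMCs, unstimulated or PHA/IL-2-stimulated, at 2 × 10^6 cells/ml in RPMI 1640 with 15% FBS, exposed 24 h at 37°C to final 0.01, 0.1, 1.0 or 10 μM of the prodrug, or 1.0 or 10 μM tenofovir. After cold saline washes the cells were counted and 1 × 10^7-cell pellets made. TFV, TFV-MP and TFV-PP were measured by ion-pairing LC with positive-ion electrospray MS as pmol/10^6 cells.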

PBMC [5] = test: Cellular uptake in human PBMC at 1 uM assessed as TFV-monophosphate level after 24 hrs by MS/MS analysis; format: ADME, cell-based; summary of the method: as §3
PBMC [6] = test: Cellular uptake in human PBMC at 1 uM assessed as TFV-diphosphate level after 24 hrs by MS/MS analysis; format: ADME, cell-based; summary of the method: as §3
PBMC [7] = test: Cellular uptake in human PBMC at 10 uM assessed as TFV-monophosphate after 24 hrs by MS/MS analysis; format: ADME, cell-based; summary of the method: as §3
PBMC [8] = test: Cellular uptake in PHA/IL-2-stimulated human PBMC at 10 uM after 24 hrs by MS/MS analysis; format: ADME, cell-based; summary of the method: as §1
PBMC [9] = test: Cellular uptake in PHA/IL-2-stimulated human PBMC at 10 uM assessed as TFV level after 24 hrs by MS/MS analysis; format: ADME, cell-based; summary of the method: as §1
PBMC [10] = test: Cellular uptake in human PBMC at 0.01 uM assessed as TFV-monophosphate after 24 hrs by MS/MS analysis; format: ADME, cell-based; settings: BLD = below limit of detection; summary of the method: as §3
PBMC [11] = test: Cellular uptake in human PBMC at 0.1 uM assessed as TFV-diphosphate after 24 hrs by MS/MS analysis; format: ADME, cell-based; summary of the method: as §3
[12] = Cytotoxicity against human MDM up to 1000 nM by MTS assay; format: cell-based
PBMC [13] = test: Cytotoxicity against human PBMC up to 1000 nM by MTS assay; format: cell-based
[14] = tested on: Human immunodeficiency virus 1; test: Antiviral activity against HIV1 subtype A isolate 92UG029 infected in human PBMC after 48 to 72 hrs by MTS assay; format: functional, organism-based; settings: Human immunodeficiency virus 1, isolate 92UG029
Summary of the method: (§4)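 Fresh donor PBMCs, HIV- and HBV-seronegative, were stimulated with 4 μg/ml PHA for 48 to 72 h and kept on 20 U/ml rhIL-2. Cells pooled from at least two donors were seeded at 5 × 10^4 per well and infected at MOI ~0.1. Nine compound concentrations were run in triplicate wells for 7 days.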

[15] = tested on: Human immunodeficiency virus 2; test: Antiviral activity against HIV2 isolate CBL-20 infected in human PBMC after 48 to 72 hrs by MTS assay; format: functional, organism-based; settings: Human immunodeficiency virus 2, isolate CBL-20; summary of the method: as §4
[16] = tested on: Human immunodeficiency virus 1; test: Antiviral activity against HIV1 group O isolate BCF02 infected in human PBMC after 48 to 72 hrs by MTS assay; format: functional, organism-based; settings: Human immunodeficiency virus 1, isolate BCF02; summary of the method: as §4
[17] = tested on: Human immunodeficiency virus 1; test: Antiviral activity against HIV1 subtype B isolate ADA infected in human MDM […] by MTS assay; format: functional, organism-based; settings: Human immunodeficiency virus 1, isolate ADA
PBMC [18] = test: Cellular uptake in PHA/IL-2-stimulated human PBMC at 0.01 uM assessed as TFV-diphosphate after 24 hrs by MS/MS analysis; format: ADME, cell-based
Summary of the method: (§5)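 PHA/IL-2-stimulated PBMCs at 2 × 10^6 cells/ml (5 × 10^7 per flask) were exposed for 24 h at 37°C. Cells were washed three times in cold 0.9% NaCl and counted by trypan blue. Aliquots of 1 × 10^7 cells were pelleted. TFV, TFV-MP and TFV-PP were separated by ion-pairing reverse-phase gradient LC and detected by positive electrospray. Results are given as pmol/10^6 cells.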

[19] = tested on: Human immunodeficiency virus 1; test: Antiviral activity against HIV1 subtype B isolate 92TH026 infected in human PBMC after 48 to 72 hrs by MTS assay; format: functional, organism-based; settings: Human immunodeficiency virus 1, isolate 92TH026; summary of the method: as §4
[20] = tested on: Human immunodeficiency virus 1; test: Antiviral activity against HIV1 isolate JR-CSF infected in human PBMC after 48 to 72 hrs by MTS assay in presence of 30% human serum; format: functional; settings: Human immunodeficiency virus 1, JRCSF ISOLATE
Summary of the method: (§6)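 This is the PHA/IL-2 PBMC assay run with JR-CSF preincubated with 8 × 10^6 pooled cells for 1 h at 37°C. Cells were then spinoculated at 200 × g for 1 h and held 2 h more. Infected cells (2.5 × 10^4) were added, without virus washout, to wells holding uninfected PBMCs and compound. Medium had 15% FBS, plus 0, 10, 15, 20 or 30% human serum.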

[21] = tested on: Human immunodeficiency virus 1; test: Antiviral activity against HIV1 isolate JR-CSF infected in human PBMC after 48 to 72 hrs by MTS assay; format: functional; settings: Human immunodeficiency virus 1, JRCSF ISOLATE; summary of the method: as §6
PBMC [22] = test: Cellular uptake in PHA/IL-2-stimulated human PBMC at 0.1 uM assessed as TFV-monophosphate after 24 hrs by MS/MS analysis; format: ADME, cell-based; settings: BLD = below limit of detection; summary of the method: as §5
[23] = tested on: Human immunodeficiency virus 1; test: Antiviral activity against HIV1 subtype C isolate 93MW959 infected in human PBMC after 48 to 72 hrs by MTS assay; format: functional, organism-based; settings: Human immunodeficiency virus 1, isolate 93MW959; summary of the method: as §4
[24] = tested on: Human immunodeficiency virus 1; test: Antiviral activity against HIV1 subtype B isolate Ba-L infected in human PBMC after 48 to 72 hrs by MTS assay; format: functional, organism-based; settings: Human immunodeficiency virus 1, isolate Ba-L; summary of the method: as §4
[25] = tested on: Human immunodeficiency virus 1; test: Antiviral activity against HIV1 subtype A isolate 92UG037 infected in human PBMC after 48 to 72 hrs by MTS assay; format: functional, organism-based; settings: Human immunodeficiency virus 1, isolate 92UG037; summary of the method: as §4
[26] = tested on: Human immunodeficiency virus 1; test: Antiviral activity against HIV1 subtype C isolate 91IN101 infected in human PBMC after 48 to 72 hrs by MTS assay; format: functional, organism-based; settings: Human immunodeficiency virus 1, isolate 93IN101; in the assay text read “93IN101” for “91IN101”; summary of the method: as §4

Row | SMILES | Activity (CEM-SS) | Activity [2] | Drug uptake (PBMC [4]) [pmol/10^6 cells] | Drug uptake (PBMC [6]) [pmol/10^6 cells] | Drug uptake (PBMC [7]) [pmol/10^6 cells] | Activity [12] | Activity (PBMC [13]) | EC50 [14] [nM] | EC50 [15] [nM] | EC50 [16] [nM] | EC50 [17] [nM] | EC50 [19] [nM] | EC50 [25] [nM] | other results
1 | C[C@H](Cn1cnc2c(N)ncnc21)OCP(=O)(O)O [TENOFOVIR ANHYDROUS] | Non-toxic | Non-toxic | 0.15 | 0.05 | 0.05 |  |  |  |  |  |  |  |  | Drug uptake (PBMC [1]; BLD = below limit of detection): BLD; Drug uptake (PBMC [3]; BLD = below limit of detection): BLD; Drug uptake (PBMC [5]; BLD = below limit of detection): BLD; Drug uptake (PBMC [8]): 0.09 pmol/10^6 cells
2 | CCCCCCCCCCCCCCCCOCCCOP(=O)(O)CO[C@H](C)Cn1cnc2c(N)ncnc21 [TENOFOVIR EXALIDEX] | Non-toxic | Non-toxic | 1.1 | 0.22 | 0.12 | Non-toxic | Non-toxic | 3.3 | 3.5 | 5 | 3.1 | 1.5 | 3.3 | Drug uptake (PBMC [9]): 1.9 pmol/10^6 cells; Drug uptake (PBMC [10]): BLD; Drug uptake (PBMC [11]): 0.07 pmol/10^6 cells; Drug uptake (PBMC [1]): 0.9 pmol/10^6 cells; Drug uptake (PBMC [18]): 0.07 pmol/10^6 cells; Drug uptake (PBMC [3]): 0.3 pmol/10^6 cells; EC50 [20]: 16 nM; EC50 [21]: 1.5 nM; Drug uptake (PBMC [22]): BLD; Drug uptake (PBMC [5]): 0.05 pmol/10^6 cells; EC50 [23]: 2.8 nM; EC50 [24]: 1.5 nM; EC50 [26]: 2.8 nM
3 | Cc1cn([C@H]2C[C@H](N=[N+]=[N-])[C@@H](CO)O2)c(=O)[nH]c1=O [ZIDOVUDINE] |  |  |  |  |  | Non-toxic | Non-toxic | 14 | 9.3 | 1.7 | 2.7 | 2 | 14 | 
